Laboratory results as given in publication PMC3755765 (ChemMedChem, 2013).
≈ marks a conversion by molar mass, not a printed value. Where “and” joins values, the source holds several entries; their conditions need not be identical. Identical values can stand only once.

Columns and labels:
[1] = system: T. gondii tachyzoites; assay: Parasite tissue culture assay: inhibition of T. gondii tachyzoites in HFF; type: cell-based, Toxoplasma gondii; conditions: for Activity in the parasite-based assay: T. gondii tachyzoites; for MIC50: 72 h, read-out: Parasite tissue culture assay MIC50
[2] = system: Human Foreskin Fibroblasts (HFF); assay: Toxicity for host cells; conditions: for Parasite tissue culture assay HFF (HFF toxicity): human foreskin fibroblasts, highest concentration tested 10 μM
[3] = biological target: T1, TgENR (Toxoplasma gondii, UniProt Q6UCJ9); assay: TgENR enzyme assay; type: biochemical; conditions: for Activity in the enzyme-based assay: purified TgENR; for inhibition at 1 µM: read-out: Cpd. conc. [1 μM]/% Inh.: percentage of inhibition of TgENR; for TgENR IC50 fold lower than that of analog 9c: 38 and 54 nM vs 130 nM
T1 sequence (Q6UCJ9 28-417): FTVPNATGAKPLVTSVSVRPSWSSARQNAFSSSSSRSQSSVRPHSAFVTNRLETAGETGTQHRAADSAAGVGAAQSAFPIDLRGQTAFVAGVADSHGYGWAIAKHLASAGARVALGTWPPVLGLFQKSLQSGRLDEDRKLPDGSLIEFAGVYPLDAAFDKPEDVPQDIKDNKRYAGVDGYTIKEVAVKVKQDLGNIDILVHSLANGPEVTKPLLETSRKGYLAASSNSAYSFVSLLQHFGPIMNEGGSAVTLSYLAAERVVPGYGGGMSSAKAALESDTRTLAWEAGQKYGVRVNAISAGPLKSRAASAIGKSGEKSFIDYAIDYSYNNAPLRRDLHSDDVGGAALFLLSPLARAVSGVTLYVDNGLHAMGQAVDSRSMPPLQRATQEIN

[4] = system: P. falciparum strain TM91C235 (WRAIR, Thailand, chloroquine resistant); assay: Malaria SYBR Green I-based fluorescence assay, strain TM91C235; type: cell-based; conditions: Plasmodium falciparum, 72 h, read-out: SYBR Green C235 IC50
In short: (§1)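 Late-ring or early-trophozoite parasites at 0.3% starting parasitemia and 2% hematocrit were added to plates predosed with quadruplicate 12-point two-fold dilutions in DMSO (final […]), with mefloquine as reference. Plates were incubated 72 h at 37°C under 5% CO2/5% O2/90% N2, lysed with Tris/EDTA/Triton X/saponin buffer with SYBR Green I (final 10x), kept dark 24 h at RT, and read as RFU. A chloroquine batch control at 2000 ng/ml validated each run.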

[5] = system: P. falciparum strain D6 (CDC/Sierra Leone); assay: Malaria SYBR Green I-based fluorescence assay, strain D6; type: cell-based; conditions: Plasmodium falciparum, D6, 72 h, read-out: SYBR Green D6 IC50
In short: as §1

Compound	Activity in the parasite-based assay [1]	MIC50 ([1]; Toxoplasma gondii)	Parasite tissue culture assay HFF (HFF toxicity) [2]	Activity in the enzyme-based assay [3]	inhibition at 1 µM [3]	IC50 [3]	TgENR IC50 fold lower than that of analog 9c [3]	IC50 [4]	IC50 [5]	IC50 ([1]; Toxoplasma gondii, read-out: IC50 (MIC50) against Toxoplasma gondii tachyzoites)	Toxicity to the host cells [2]	TgENR IC50 fold higher than that of 16c ([3]; 43 vs 26 nM)
COc1cc(Cn2cc(CCO)nn2)ccc1Oc1ccc(Cl)cc1Cl [Compound 8d, 2-[1-[4-(2,4-Dichlorophenoxy)-3-methoxybenzyl]-1H-1,2,3-triazol-4-yl]ethanol]	lack of activity	> 10 µM	> 10 µM	lack of activity	12%	–	–	–	–	–	–	–
CCCCc1cn(Cc2ccc(Oc3ccc(Cl)cc3Cl)c(O)c2)nn1 [Compound 9a, 5-[(4-Butyl-1H-1,2,3-triazol-1-yl)methyl]-2-(2,4-dichlorophenoxy)phenol]	inactive	> 10 µM	> 10 µM	–	94%	38 nM	approximately 3 fold	–	–	–	–	–
Oc1cc(Cn2cc(-c3ccccc3)nn2)ccc1Oc1ccc(Cl)cc1Cl [Compound 9b, 2-(2,4-Dichlorophenoxy)-5-[(4-phenyl-1H-1,2,3-triazol-1-yl)methyl]phenol]	inactive	> 10 µM	> 10 µM	–	93%	54 nM	~2 fold	–	–	–	–	–
Oc1cc(Cn2ccnn2)ccc1Oc1ccc(Cl)cc1Cl [Compound 9c, 2-(2,4-Dichlorophenoxy)-5-(1H-1,2,3-triazol-1-ylmethyl)phenol]	–	10 µM (≈ 3.36 µg/mL)	>10 µM	–	93%	130 nM	–	> 2 µg/mL	4.71 µM and 1.58 µg/mL	–	–	–
CCCCc1cn(Cc2ccc(Oc3ccc(Cl)cc3O)c(Cl)c2)nn1 [Compound 16a, 2-[4-[(4-Butyl-1H-1,2,3-triazol-1-yl)methyl]-2-chlorophenoxy]-5-chlorophenol]	–	0.25 µM (≈ 0.0981 µg/mL)	>10 µM	–	90%	–	–	–	–	250 nM	without apparent toxicity to the host cells	1.6 fold
Oc1cc(Cl)ccc1Oc1ccc(Cn2cc(-c3ccccc3)nn2)cc1Cl [Compound 16b, 5-Chloro-2-[2-chloro-4-[(4-phenyl-1H-1,2,3-triazol-1-yl)methyl]phenoxy]phenol]	activity comparable to or better than that of triclosan	1 µM (≈ 0.412 µg/mL)	>10 µM	–	82%	–	–	–	–	–	–	–
CCCCc1cc(-c2ccc(Oc3ccc(Cl)cc3Cl)c(O)c2)no1 [Compound 20a, 5-(5-Butyl-1,2-oxazol-3-yl)-2-(2,4-dichlorophenoxy)phenol]	completely inactive	> 10 µM	> 10 µM	completely inactive	59%	–	–	–	–	–	–	–
Oc1cc(-c2cc(-c3ccccc3)on2)ccc1Oc1ccc(Cl)cc1Cl [Compound 20b, 2-(2,4-Dichlorophenoxy)-5-(5-phenyl-1,2-oxazol-3-yl)phenol]	completely inactive	> 10 µM	> 10 µM	completely inactive	40%	–	–	–	–	–	–	–
C[Si](C)(C)c1cc(-c2ccc(Oc3ccc(Cl)cc3Cl)c(O)c2)no1 [Compound 20c, 2-(2,4-Dichlorophenoxy)-5-[5-(trimethylsilyl)-1,2-oxazol-3-yl]phenol]	–	7 µM (≈ 2.76 µg/mL)	> 10 µM	–	25%	–	–	–	–	–	–	–
CCCCc1cc(-c2ccc(Oc3ccc(Cl)cc3O)c(Cl)c2)no1 [Compound 24a, 2-[4-(5-Butyl-1,2-oxazol-3-yl)-2-chlorophenoxy]-5-chlorophenol]	–	8 µM (≈ 3.03 µg/mL)	>10 µM	–	92%	18 nM	–	–	–	–	–	–
Oc1cc(Cl)ccc1Oc1ccc(-c2cc(-c3ccccc3)on2)cc1Cl [Compound 24b, 5-Chloro-2-[2-chloro-4-(5-phenyl-1,2-oxazol-3-yl)phenoxy]phenol]	–	10 µM (≈ 3.98 µg/mL)	>10 µM	–	88%	28 nM	–	–	–	–	–	–
N#Cc1ccc(Oc2ccc(Cl)cc2Cl)c(O)c1 [Compound 27, 4-(2,4-Dichlorophenoxy)-3-hydroxybenzonitrile]	–	2 µM (≈ 0.56 µg/mL)	> 10 µM	–	97%	–	–	–	–	–	–	–
